ChEMBL document CHEMBL5107950, “Structure-based design of haloperidol analogues as inhibitors of acetyltransferase Eis from Mycobacterium tuberculosis to overcome kanamycin resistance” (RSC Med Chem, 2021)
In brackets after ≈: the same amount, converted by molar mass. Activity calls are given as the source filed them. No cut-off for these calls is given here.

Legend:
[1] = test system: Mycolicibacterium smegmatis; experiment: Antibacterial activity against Mycobacterium smegmatis mc2 155 assessed as inhibition of bacterial growth incubated upto 3 weeks hrs by resazurin dye based double-dilution method; format: functional; conditions: mc2 155, 504 h
In short: (§1)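 Double-dilution broth MIC. Media: M. smegmatis, Mueller-Hinton; M. abscessus, 7H9 + 0.05% Tween80 + 0.4% glycerol; mc²6230, 7H9 + 0.05% tyloxapol, 0.5% glycerol, 10% OADC, 0.2% casamino acids, 24 µg/mL pantothenate; other mycobacteria, 7H9 + 0.05% Tween80, 0.4% glycerol, 10% ADC. Inoculum from agar set to 0.5 McFarland, then diluted 1:100.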

J774.A1 [2] = experiment: Cytotoxicity against mouse J774.A1 cells assessed as reduction in cell viability at 100 uM incubated for 24 hrs by resazurin assay; format: toxicity, cell-based; conditions: j774.a1, 24 h
In short: (§2)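 Resazurin viability assay in DMEM + 10% FBS, 1% penicillin/streptomycin, 37 °C, 5% CO₂. Seeding: HEK-293 and J774A.1 at 1×10^4 cells/mL, A549 at 5×10^3 cells/mL. After 24 h, compounds added (0.78-200 μM, 0.5% DMSO final). Resazurin added 24 h later, read after 6 h. 1% Triton X as positive control. Quadruplicate.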

[3] = test system: Mycobacterium tuberculosis; experiment: Antibacterial activity against Mycobacterium tuberculosis H37Ra ATCC NRS22 assessed as inhibition of bacterial growth incubated upto 3 weeks hrs by resazurin dye based double-dilution method; format: functional; conditions: H37Ra ATCC NRS22, 504 h; in short: as §1
[4] = test system: Mycobacterium intracellulare; experiment: Antibacterial activity against Mycobacterium intracellulare ATCC 13950 assessed as inhibition of bacterial growth incubated upto 3 weeks hrs by resazurin dye based double-dilution method; format: functional; conditions: ATCC 13950, 504 h; in short: as §1
[5] = test system: Mycobacterium tuberculosis; experiment: Potentiation of kanamycin-induced antibacterial activity against Mycobacterium tuberculosis K204 assessed as kanamycin MIC incubated for 1 day followed by kanamycin addition for 6 days and by Alamar blue assay; format: functional; conditions: K204, 168 h, time 7 day
In short: (§3)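 Mtb in 7H9 + 10% ADC, 0.05% Tween 80, 0.4% glycerol at 37 °C. Inoculum adjusted to OD600 0.2, diluted 1:25. Cells preincubated 24 h at 37 °C with compound (100 µL of 200 µM solution). KAN then added: H37Rv at 2.5 and 1.25 µg/mL; K204 at 10, 5, 2.5, 1.25 µg/mL. Incubated 6 days, AlamarBlue added, colour read at 24 and 48 h. MIC = lowest KAN with no colour change. At least twice in duplicate.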

[6] = test system: Mycobacterium tuberculosis; experiment: Potentiation of kanamycin-induced antibacterial activity against Mycobacterium tuberculosis H37Rv assessed as kanamycin MIC incubated for 1 day followed by kanamycin addition for 6 days and by Alamar blue assay; format: functional; conditions: 168 h, time 7 day; in short: as §3
A549 [7] = experiment: Cytotoxicity against human A549 cells assessed as reduction in cell viability at 100 uM incubated for 24 hrs by resazurin assay; format: toxicity, cell-based; conditions: a549, 24 h; in short: as §2
Mycobacterium avium [8] = experiment: Antibacterial activity against Mycobacterium avium ATCC 25921 assessed as inhibition of bacterial growth incubated upto 3 weeks hrs by resazurin dye based double-dilution method; format: functional; conditions: ATCC 25921, 504 h; in short: as §1
N-acetyltransferase Eis = molecular target: T1, N-acetyltransferase Eis (Mycobacterium tuberculosis (strain ATCC 25618 / H37Rv), UniProt P9WFK7); experiment: Inhibition of Mycobacterium tuberculosis Eis assessed as Eis-mediated kanamycin acetylation preincubated for 10 mins followed by substrate addition and measured for 2 to 5 mins using acetyl-CoA as substrate in presence of kanamycin by UV-Vis spectroscopy analysis
T1 sequence (P9WFK7 whole entry): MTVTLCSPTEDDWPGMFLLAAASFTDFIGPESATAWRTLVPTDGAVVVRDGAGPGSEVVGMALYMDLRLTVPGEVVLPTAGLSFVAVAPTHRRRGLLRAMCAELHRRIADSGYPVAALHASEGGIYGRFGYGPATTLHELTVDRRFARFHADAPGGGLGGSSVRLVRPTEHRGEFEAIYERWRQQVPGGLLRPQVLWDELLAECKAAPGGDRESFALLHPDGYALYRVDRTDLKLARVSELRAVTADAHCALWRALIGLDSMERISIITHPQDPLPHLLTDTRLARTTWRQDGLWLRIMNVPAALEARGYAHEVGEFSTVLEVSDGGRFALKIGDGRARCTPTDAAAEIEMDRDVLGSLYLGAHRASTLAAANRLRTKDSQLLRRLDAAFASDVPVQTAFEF
In short: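 Recombinant Eis (1 µM) mixed with KAN (400 µM) in 50 mM Tris-HCl pH 8.0 and preincubated 10 min with 5-fold serially diluted inhibitor (10% DMSO in buffer). Reaction started with AcCoA and DTNB (2 mM each, as added). Absorbance read every 30 s for 20 min. Initial rates (first 2-5 min) fitted to Hill plot for IC50. At least triplicate.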

[9] = test system: Mycobacteroides abscessus; experiment: Antibacterial activity against Mycobacterium abscessus ATCC 19977 assessed as inhibition of bacterial growth incubated upto 3 weeks hrs by resazurin dye based double-dilution method; format: functional; conditions: ATCC 19977, 504 h; in short: as §1
[10] = test system: Mycolicibacterium smegmatis; experiment: Synergistic antibacterial activity against Mycobacterium smegmatis mc2 155 assessed as fold reduction in MIC value at 8 ug/ml in presence of clarithromycin by checkerboard assay; format: functional; conditions: dose 8 µg/ml
A549 [11] = experiment: Cytotoxicity against human A549 cells assessed as reduction in cell viability at 200 uM incubated for 24 hrs by resazurin assay; format: toxicity, cell-based; conditions: a549, 24 h; in short: as §2
[12] = test system: Mycobacteroides abscessus; experiment: Synergistic antibacterial activity against Mycobacterium abscessus ATCC 19977 assessed as reduction in bacterial growth presence of spectinomycin by checkerboard assay; format: functional, organism-based
In short: (§4)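 Checkerboard in 96-well plates. Antibiotic two-fold serially diluted along columns, haloperidol derivative two-fold along rows. Bacteria prepared as for the MIC determination. MICs alone and in combination used to calculate FICI. At least duplicate independent trials.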

[13] = test system: Mycobacteroides abscessus; experiment: Synergistic antibacterial activity against Mycobacterium abscessus ATCC 19977 in presence of clarithromycin by checkerboard assay; format: functional, organism-based; in short: as §4
[14] = test system: Mycobacterium intracellulare; experiment: Antibacterial activity against Mycobacterium intracellulare ATCC 13950 in presence of clarithromycin by checkerboard assay; format: functional, organism-based; in short: as §4
Mycobacterium avium [15] = experiment: Antibacterial activity against Mycobacterium avium ATCC 25921 in presence of clarithromycin by checkerboard assay; format: functional, organism-based; in short: as §4
[16] = test system: Mycobacterium intracellulare; experiment: Antibacterial activity against Mycobacterium intracellulare ATCC 13950 in presence of clofazimine by checkerboard assay; format: functional, organism-based; in short: as §4
Mycobacterium avium [17] = experiment: Antibacterial activity against Mycobacterium avium ATCC 25921 in presence of clofazimine by checkerboard assay; format: functional, organism-based; in short: as §4
[18] = test system: Mycolicibacterium smegmatis; experiment: Synergistic antibacterial activity against Mycobacterium smegmatis mc2 155 assessed as fold reduction in MIC value at 8 ug/ml in presence of spectinomycin by checkerboard assay; format: functional; conditions: dose 8 µg/ml
[19] = test system: Mycobacterium intracellulare; experiment: Antibacterial activity against Mycobacterium intracellulare ATCC 13950 in presence of spectinomycin by checkerboard assay; format: functional, organism-based; in short: as §4
[20] = test system: Mycobacteroides abscessus; experiment: Synergistic antibacterial activity against Mycobacterium abscessus ATCC 19977 in presence of clofazimine by checkerboard assay; format: functional, organism-based; in short: as §4
[21] = test system: Mycobacterium tuberculosis; experiment: Synergistic antibacterial activity against Mycobacterium tuberculosis H37Ra ATCC NRS22 in presence of spectinomycin by checkerboard assay; format: functional, organism-based; in short: as §4
HEK293 = experiment: Cytotoxicity against human HEK293 cells assessed as reduction in cell viability at 200 uM incubated for 24 hrs by resazurin assay; format: toxicity, cell-based; conditions: hek293, 24 h; in short: as §2
[22] = test system: Mycolicibacterium smegmatis; experiment: Synergistic antibacterial activity against Mycobacterium smegmatis mc2 155 assessed as fold reduction in MIC value at 8 ug/ml in presence of clofazimine by checkerboard assay; format: functional, organism-based; conditions: dose 8.0 µg/ml
Mycobacterium avium [23] = experiment: Antibacterial activity against Mycobacterium avium ATCC 25921 in presence of spectinomycin by checkerboard assay; format: functional, organism-based; in short: as §4
J774.A1 [24] = experiment: Cytotoxicity against mouse J774.A1 cells assessed as reduction in cell viability at 50 uM incubated for 24 hrs by resazurin assay; format: toxicity, cell-based; conditions: j774.a1, 24 h; in short: as §2

COc1ccc(C(=O)CCCN2CCC(O)(c3ccc(Cl)cc3)CC2)cc1
MIC [1]: > 62.5 µM
Activity (J774.A1 [2]): Toxic
MIC [3]: 62.5 µM (≈ 24.2 µg/mL)
MIC [4]: > 62.5 µM
MIC [5]: > 10 µg/mL
MIC [6]: ≤ 1.25 µg/mL
Activity (A549 [7]): 78%
MIC (Mycobacterium avium [8]): > 62.5 µM
IC50 (N-acetyltransferase Eis): 40 µM
MIC [9]: > 62.5 µM

O=C(CCCN1CCC(O)(c2ccc(Cl)cc2)CC1)c1ccc(Cl)cc1 [CHLOROHALOPERIDOL]
fold change (FC) [10]: 4
Activity (A549 [11]): Non-Toxic
MIC [1]: > 62.5 µM
Activity [12]: Active
MIC [3]: 15.6 µM (≈ 6.12 µg/mL)
MIC [4]: > 62.5 µM
Activity [13]: Active
Activity [14]: Active
MIC (Mycobacterium avium [8]): 62.5 µM (≈ 24.5 µg/mL)
Activity (Mycobacterium avium [15]): Active
IC50 (N-acetyltransferase Eis): 5.1 µM
Activity [16]: Active
Activity (Mycobacterium avium [17]): Active
fold change (FC) [18]: 16
Activity [19]: Active
Activity [20]: Active
Activity [21]: Active
Activity (HEK293): Non-Toxic
Activity [22]: Active
Activity (Mycobacterium avium [23]): Active
MIC [9]: > 62.5 µM
Activity (J774.A1 [24]): Toxic
